# Screening data from PubChem.
# CSN inh: blocks human CSN-mediated cullin deneddylation; Q92905; Purified CSN, SCF-Nedd8-OG deneddylation, fluorescence polarization; inhibition, % at 12.5 µM; actives 0.38% (n = 360,000); AID 651999;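 active means pattern-corrected inhibition above about 35%, with an unprinted fluorescence ratio check between 0.5 and 1.5, limit read from the data, passing the limit was not always enough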;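 further: 0% = enzyme with substrate and 100% = substrate without enzyme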
# Target sequence (Q92905 whole entry, looked up, one chain of several): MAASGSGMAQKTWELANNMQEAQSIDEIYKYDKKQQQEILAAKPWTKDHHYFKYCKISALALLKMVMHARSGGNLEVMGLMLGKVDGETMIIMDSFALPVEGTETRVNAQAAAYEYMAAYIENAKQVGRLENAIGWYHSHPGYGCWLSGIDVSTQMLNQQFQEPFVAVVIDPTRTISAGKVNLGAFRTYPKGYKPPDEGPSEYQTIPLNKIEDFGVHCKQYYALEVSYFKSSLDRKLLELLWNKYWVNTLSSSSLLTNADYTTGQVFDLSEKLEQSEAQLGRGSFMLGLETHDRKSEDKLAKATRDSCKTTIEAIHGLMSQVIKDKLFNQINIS
#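 Test system: Human Csn5 produced in HEK293T cells | Compound: 12.5 µM single point | Times: 90 min, room temperature | Signal: Fluorescence polarization readout | Read-out basis: % inhibition of substrate cleavage by Csn5 | Controls: no-enzyme wells high, enzyme-with-substrate wells low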
# Rpn11 inh: inhibitors of human proteasome Rpn11; O00487; calls only at 20 µM; AID 588493; actives 0.59% (n = 360,000); human 26S proteasome, Ub4-pepOG fluorescence polarization; 20S core pre-blocked with epoxomicin;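 active means inhibition at 20 µM, scaled to each plate's controls, above about 33%, limit read from the data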
# TPT1 inhibitor: inhibitors of Candida albicans tRNA 2'-phosphotransferase TPT1; recombinant caTPT1, FP RNA substrate dephosphorylation; inhibition, % at 5 µM; actives 0.81% (n = 300,000);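 active means inhibition above the mean of all tested compounds plus 3 SD, set per screening campaign, cut at about 24% in these data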;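 further: plate controls were DMSO alone for no effect and ferristatin control at 100 nM for full effect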
# IDE inh: inhibits human insulin-degrading enzyme in HEK cells; FAbetaB cleavage, fluorescence polarization; inhibition, % at 5.59 µM; actives 0.41% (n = 320,000);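 active means percent inhibition above the average of all tested compounds plus 3 SD, set per screening campaign, cut at about 16% in these data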;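 further: IDE supplied by intact live HEK cells; FP after avidin binding of uncleaved biotin substrate so inhibition keeps polarization high; 0% = DMSO wells and 100% = 60 µM reference IDE inhibitor Ii1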
# HNF4A DNA FP: change in binding of human HNF4 alpha to DNA; P41235; actives 0.3% (n = 360,000); HNF4a-FITC DNA binding, fluorescence polarization, 1 h; activity change, % at 10 µM; in the data active means activity change above about 30%, passing the limit was not always enough
# IDE act: IDE (human) activation, cell-based. HEK cells, FAbeta-B cleavage, fluorescence polarization; 0% vehicle, 100% cell-free pure enzyme wells. actives 0.073% (n = 340,000). activation, % at 5.96 µM. P14735;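 active means activation above the mean of all tested compounds plus 3 SD, set per screening campaign, cut at about 17% in these data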
# Rpn11 confirm: confirmation of human proteasome Rpn11 inhibitors. actives 29% (n = 1,900). purified human 26S proteasome, Ub4-pepOG fluorescence polarization; proteasome pretreated with epoxomicin. inhibition, % at 20 µM. shares compounds with Rpn11 inh
# MMP-2 counter: MMP-2 (human) inhibition counter-screen | shares compounds with Rpn11 inh | recombinant MMP-2, FRET peptide cleavage fluorescence | inhibition, % at 20 µM | actives 4% (n = 1,900) | AID 602330;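 further: human MMP-2 activated beforehand with APMA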
# Thrombin inh: thrombin (bovine) inhibition counter-screen; bovine thrombin cleavage of Ub4-pepOG, fluorescence polarization; actives 13% (n = 1,900); shares compounds with Rpn11 inh; inhibition, % at 20 µM;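 active means mean inhibition at least 40% at 20 µM, or signal 3 deviations below plate average, so some actives read negative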;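 further: plate controls were thrombin with DMSO for no effect and buffer wells lacking thrombin for full effect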
# Starred values were filed as active, the others as inactive; i = inactive; / = no result shown; + = active, no number. In the library only some 1.7% were active in any assay of this set; here they are far more common. Unless noted, no stated cut-off is given here; in the data, active means inhibition above about 40%; inactive means the rest.
SMILES,CSN inh,Rpn11 inh,TPT1 inhibitor,IDE inh,HNF4A DNA FP,IDE act,Rpn11 confirm,MMP-2 counter,Thrombin inh
Cc1ccccc1C(=O)N1CCC(C(N)=O)CC1,-3,+,-2,0,-2,-2,2,-31,5
CN(C)c1ccc(CNc2nc3ccccc3s2)cc1,/,/,4,-6,/,/,/,/,/
CCS(=O)(=O)N1N=C(c2cccs2)CC1c1cc2cc(C)ccc2nc1Cl (configuration not stated),10,+,4,-1,22,-3,34,-9,24
CCOC(=O)C1CCCN(Cc2nc3ccc([N+](=O)[O-])cc3c(=O)n2-c2ccc(OC)cc2OC)C1 (configuration not stated),4,+,0,4,37*,4,0,-25,-15
O=C(CSc1nnc2c(n1)[nH]c1ccc(F)cc12)OCc1ccccc1,-7,+,-4,5,0,2,-5,7,-10
Cc1c(C#N)c(O)[nH]c(=O)c1N=Nc1ccc(Cl)c(C(=O)O)c1,1,i,8,1,5,0,/,/,/
Cc1ccc(S(=O)(=O)N2CCC(=O)N(CCOCc3ccccc3)CC2)cc1,-2,i,-1,9,0,-8,/,/,/
O=C(Nc1ccc(N2CCCC2)cc1)c1cccc(Cl)c1Cl,1,+,4,0,5,0,-1,-44,-3
CCC1CCCCN1c1ccc([N+](=O)[O-])cc1/C=N/NC(=O)Cn1c2ccccc2c(=O)c2ccccc21 (configuration not stated),7,+,2,1,14,2,25,0,8
COCCOC(=O)C1=C(C)NC2=C(C(=O)CC(c3cccs3)C2)C1c1ccsc1 (configuration not stated),-2,i,2,9,0,3,/,/,/
CC(=O)Nc1cc(C(=O)N2CCCC2)ccc1S(=O)(=O)c1ccc(C)cc1,1,i,2,3,3,3,/,/,/
Cc1[nH]n(-c2nc(-c3ccc(Cl)cc3)cs2)c(=O)c1N=Nc1ccc(O)cc1,-9,+,7,2,14,/,-5,-24,-3
CCOC(=O)N1CCC(NC(=O)Cn2cc3c(n2)CCC(C)C3)CC1 (configuration not stated),0,i,-6,7,0,-1,/,/,/
CCc1ccc(NC(=O)C2CCN(S(=O)(=O)c3ccc4c(c3)NC(=O)C(C)S4)CC2)cc1 (configuration not stated),6,+,6,8,18,-6,87*,25,33
Cn1c(SCC(=O)NCC2CCCO2)ncc(C(=O)Nc2ccc(Cl)cc2)c1=O (configuration not stated),8,+,3,-1,2,-2,11,-47,-3
O=C(Nc1ccsc1C(=O)O)c1ccccc1,3,i,-2,2,6,-9,/,/,/
C[C@@H]1CN([C@@H](C)CO)C(=O)c2cc(C3=CCCCC3)cnc2O[C@H]1CN(C)C(=O)Nc1cccc(F)c1,2,i,/,/,-1,/,/,/,/
C[C@H]1CN([C@@H](C)CO)C(=O)CCCn2nncc2CO[C@H]1CN(C)C(=O)c1ccccc1,-4,i,/,/,-3,/,/,/,/
COC(=O)CCc1nc2ccccc2[nH]c1=O,-2,i,-2,8,-2,1,/,/,/
CCn1c(SCC(=O)Nc2ccc(-c3nc4ccc(C)cc4s3)cc2)nnc1-c1ccccc1,/,/,-3,3,/,/,/,/,/
CCN(CC)c1ccc(C=C2C(=O)OC(c3ccccc3)OC2=O)cc1 (configuration not stated),14,+,6,1,25,5,77*,6,76*
O=C(Oc1ccc2ccc(=O)oc2c1)c1ccc([N+](=O)[O-])cc1,3,i,-1,-4,4,3,/,/,/
O=C(NC1CCCCC1)NC12CC3CC(CC(C3)C1)C2,7,i,-1,2,2,-1,/,/,/
C=CCn1cnc2c(c1=O)c1nc3ccccc3nc1n2/N=C/c1cccc(OC)c1OC,59*,+,-3,1,2,-4,5,-25,-2
N#C/C(=C/C1=C(N2CCOCC2)C(=C/c2ccc(Cl)cc2Cl)/CC1)C(=O)Nc1ccccc1F,32,+,/,/,26,1,18,-25,0
SMILES,CSN inh,Rpn11 inh,TPT1 inhibitor,IDE inh,HNF4A DNA FP,IDE act,Rpn11 confirm,MMP-2 counter,Thrombin inh
CCC(C)Sc1cc(C(F)(F)F)c(C(=O)Nc2ccc(Cl)cc2)cn1 (configuration not stated),-4,i,-3,7,-4,-2,/,/,/
Cc1cc(C)c(C(=O)/C=C/c2cccs2)c(=O)[nH]1,2,+,-2,0,-1,-4,1,-7,8
CCC1CCCCN1CCCNS(=O)(=O)c1ccc2c(c1)oc(=O)n2C (configuration not stated),14,+,14,4,6,5,26,-9,16
CCOc1ccc(C2C(C#N)=C(N)Oc3cc(O)ccc32)cc1OCC (configuration not stated),0,i,7,-4,0,-3,/,/,/
CS(=O)(=O)c1ccc(C(=O)OCC(=O)NCc2cccs2)cc1[N+](=O)[O-],7,+,/,5,4,1,-23,-32,-33
O=C(Nc1ccc(F)cc1)c1ccc2ncsc2c1,3,i,-4,5,-1,5,/,/,/
CCOc1ccc(/C=C2\SC(=S)N(CCC(=O)Nc3ccc(C(=O)O)cc3)C2=O)cc1,6,+,-1,8,3,6,15,-42,-16
CN1CCC(N2CCN(C3CN(Cc4cn(Cc5ccc(C(F)(F)F)cc5)nn4)S(=O)(=O)C3)CC2)CC1 (configuration not stated),1,/,/,/,-2,/,/,/,/
COc1ccc(C2=NN(C(=O)CCC(=O)O)C(c3cccs3)C2)cc1 (configuration not stated),3,i,0,5,2,2,/,/,/
Cc1ccc(C2C(/C=C3/SC(=S)NC3=O)=C(c3cccs3)Oc3ccccc32)cc1 (configuration not stated),4,+,9,4,-4,-1,45*,41*,16
COc1ccc(C2C(C#N)=C(N)Oc3cc(O)ccc32)cc1Cl (configuration not stated),7,+,19,11,32,2,-4,-16,-8
C=CCn1c(C#N)c(N)sc1=N,3,+,11,-1,19,-2,5,-33,-14
COc1nc(-c2ccccc2)ccc1-c1noc(-c2cccs2)n1,7,+,4,7,4,4,28,-24,22
